{"data": "Assay results collected from several papers", "ADRA1A": "Alpha-1A adrenergic receptor (ADRA1A, Homo sapiens, UniProt P35348)", "MAL12": "Alpha-glucosidase MAL12 (MAL12, Saccharomyces cerevisiae S288c, UniProt P53341)", "HRH2": "Histamine H2 receptor (HRH2, Homo sapiens, UniProt P25021)", "rep main protease": "Replicase polyprotein 1ab, main protease (rep, Severe acute respiratory syndrome coronavirus 2, UniProt P0DTD1)", "note": "Lines come from different studies, so protocols differ."}
{"Structure (SMILES)": "CC(C)CC(=O)OC[C@H]1O[C@@](C#N)(c2ccc3c(N)ncnn23)[C@H](O)[C@@H]1O", "target": "ADRA1A", "test": "cell-free assay", "setting": "20 µM", "quantity": "inhibition", "value": "3%"}
{"Structure (SMILES)": "COc1cc2c(cc1OC)-c1c(OC)c(OC)cc3c1[C@H](C2)N(C)CC3 (racemic)", "target": "ADRA1A", "test": "ligand displacement, radioligand", "setting": "10 µM", "quantity": "inhibition", "value": "69%"}
{"Structure (SMILES)": "CCc1ccc(N2C(=O)/C(=C3/C(=O)N(C)c4ccc(Cl)cc43)NC2=S)cc1", "target": "MAL12", "test": "enzyme activity, inhibitor, absorbance", "setting": "25 µM", "quantity": "inhibition", "value": "14.6%"}
{"Structure (SMILES)": "CN1CCC[C@H]1c1cccnc1", "target": "HRH2", "test": "ligand displacement", "setting": "50 µM", "quantity": "inhibition", "value": "3.47%"}
{"Structure (SMILES)": "O=C(O[C@@H]1Cc2c(O)cc(O)cc2O[C@@H]1c1ccc(O)c(O)c1)c1cc(O)c(O)c(O)c1", "target": "rep main protease", "test": "enzyme activity, inhibitor", "quantity": "kinact/KI", "value": "9.76 M⁻¹ s⁻¹"}
{"Structure (SMILES)": "CCOC(=O)Cc1c2c3c(cc(OC)c(OC)c3c3cc(OC)c(OC)cc13)CCN2C", "target": "ADRA1A", "test": "ligand displacement, radioligand", "setting": "10 µM", "quantity": "inhibition", "value": "13%"}
{"Structure (SMILES)": "CN1C(=O)/C(=N\\Nc2ncc(-c3cc4ccccc4oc3=O)s2)c2cc(Cl)ccc21", "target": "MAL12", "test": "enzyme activity, inhibitor, absorbance", "setting": "100 µM", "quantity": "inhibition", "value": "48.3%"}
{"Structure (SMILES)": "c1cncc([C@@H]2CCCN2)c1", "target": "HRH2", "test": "ligand displacement", "setting": "50 µM", "quantity": "inhibition", "value": "-6.37%"}
{"Structure (SMILES)": "O=C(O)c1cc(O)c(O)c(O)c1", "target": "rep main protease", "test": "enzyme activity, inhibitor", "quantity": "kinact", "value": "0.00079 s⁻¹"}
{"Structure (SMILES)": "O=c1c(O)c(-c2cc(O)c(O)c(O)c2)oc2cc(O)cc(O)c12", "target": "rep main protease", "test": "enzyme activity, inhibitor", "setting": "100 µM", "quantity": "inhibition", "value": "100%"}
{"Structure (SMILES)": "COc1cc2c3c(c1OC)-c1c(cccc1OC)CC3N(C)CC2 (racemic)", "target": "ADRA1A", "test": "ligand displacement, radioligand", "setting": "10 µM", "quantity": "inhibition", "value": "65%"}
{"Structure (SMILES)": "[2H]c1c([2H])c([C@]2([2H])CCCN2C(=O)C(C)(C)Oc2ccc3cn[nH]c3c2)c([2H])c([2H])c1C([2H])([2H])[2H]", "target": "Homeodomain-interacting protein kinase 4 (HIPK4, Homo sapiens, UniProt Q8NE63)", "test": "binding, competition with immobilised ligand", "setting": "1 µM", "quantity": "remaining binding", "value": "59%"}
{"Structure (SMILES)": "COc1ccc(-c2cc(=O)c3c(O)cc(OC)cc3o2)cc1", "target": "rep main protease", "test": "enzyme activity, inhibitor", "setting": "10 µM", "quantity": "inhibition", "value": "3.99%"}
{"Structure (SMILES)": "CN1C(=S)N(c2ccccc2)C(=O)/C1=C1/C(=O)N(C)c2ccc(Cl)cc21", "target": "MAL12", "test": "enzyme activity, inhibitor, absorbance", "setting": "25 µM", "quantity": "inhibition", "value": "11.9%"}
{"Structure (SMILES)": "O=c1c(O)c(-c2ccc(O)cc2)oc2c(O)c(O)cc(O)c12", "target": "rep main protease", "test": "enzyme activity, inhibitor", "quantity": "kinact", "value": "0.000152 s⁻¹"}
{"Structure (SMILES)": "COc1cc(O)c2c(c1)O[C@H](c1ccccc1)CC2=O", "target": "rep main protease", "test": "enzyme activity, inhibitor", "setting": "100 µM", "quantity": "inhibition", "value": "7.82%"}
